Columns and labels:
[1] = molecular target: Muscarinic acetylcholine receptor M3 (Homo sapiens, UniProt P20309); test: Displacement of [3H]-N-methyl-scopolamine from human muscarinic M3 receptor after 6 hrs by cell based assay
Procedure, shortened: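 Human M3 receptor-expressing cell membranes incubated up to 6 h at 37 °C with 1 nM [3H]N-methyl-scopolamine and serial dilutions of compound. Buffer 10 mM Hepes, 100 mM NaCl, 10 mM MgCl2, pH 7.4 at 37 °C. IC50 from displacement converted to Ki by Cheng–Prusoff.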

[2] = molecular target: T1, Beta-2 adrenergic receptor (Homo sapiens, UniProt P07550); test: Agonist activity at human beta2-adrenoceptor expressed in HEK cells assessed as increase of cAMP level after 10 mins by radioimmunoassay; format: functional, cell-based, HEK293
[3] = molecular target: T1, Beta-2 adrenergic receptor; test: Displacement of [3H]-dihydroalprenolol from human beta2-adrenoceptor expressed in HEK cells after 4 hrs; format: cell-based, HEK293

T1 sequence (P07550 whole entry): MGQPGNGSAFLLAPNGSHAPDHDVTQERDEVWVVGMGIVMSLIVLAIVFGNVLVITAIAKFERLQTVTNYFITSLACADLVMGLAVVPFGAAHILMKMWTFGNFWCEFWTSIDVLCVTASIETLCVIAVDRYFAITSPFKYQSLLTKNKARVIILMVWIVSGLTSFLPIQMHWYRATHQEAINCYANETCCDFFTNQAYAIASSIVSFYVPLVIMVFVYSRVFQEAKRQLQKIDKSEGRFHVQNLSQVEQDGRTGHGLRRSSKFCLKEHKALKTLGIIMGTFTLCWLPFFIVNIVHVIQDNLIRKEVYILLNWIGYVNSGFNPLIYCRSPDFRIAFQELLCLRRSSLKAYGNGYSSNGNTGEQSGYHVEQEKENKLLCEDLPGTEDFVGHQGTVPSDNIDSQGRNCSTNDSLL
Muscarinic acetylcholine receptor M3, sequence (P20309 whole entry): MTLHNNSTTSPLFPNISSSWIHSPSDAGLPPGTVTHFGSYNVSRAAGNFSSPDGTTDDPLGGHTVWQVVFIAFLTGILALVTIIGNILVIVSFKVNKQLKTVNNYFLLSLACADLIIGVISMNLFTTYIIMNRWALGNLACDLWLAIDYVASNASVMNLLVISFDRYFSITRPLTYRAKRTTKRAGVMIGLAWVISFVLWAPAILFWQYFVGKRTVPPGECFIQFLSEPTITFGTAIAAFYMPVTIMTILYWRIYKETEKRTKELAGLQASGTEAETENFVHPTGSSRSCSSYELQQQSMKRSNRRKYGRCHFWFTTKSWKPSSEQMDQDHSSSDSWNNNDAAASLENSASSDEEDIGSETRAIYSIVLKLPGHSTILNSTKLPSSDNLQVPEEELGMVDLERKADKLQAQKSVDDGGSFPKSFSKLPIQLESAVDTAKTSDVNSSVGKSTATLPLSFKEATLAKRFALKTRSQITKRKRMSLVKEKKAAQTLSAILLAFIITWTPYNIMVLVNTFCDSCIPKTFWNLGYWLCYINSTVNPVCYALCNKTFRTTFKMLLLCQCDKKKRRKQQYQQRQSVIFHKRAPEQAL

| SMILES | Ki [1] | EC50 [2] | Ki [3] |
| --- | --- | --- | --- |
| O=C(Nc1ccccc1-c1ccccc1)OC1CCNCC1 | 46 nM |  |  |
| CN1CCC(OC(=O)Nc2ccccc2-c2ccccc2)CC1 | 22 nM |  |  |
| CCN1CCC(OC(=O)Nc2ccccc2-c2ccccc2)CC1 | 55 nM |  |  |
| CCCN1CCC(OC(=O)Nc2ccccc2-c2ccccc2)CC1 | 77 nM |  |  |
| CCCCN1CCC(OC(=O)Nc2ccccc2-c2ccccc2)CC1 | 17 nM |  |  |
| CCCCCN1CCC(OC(=O)Nc2ccccc2-c2ccccc2)CC1 | 14 nM |  |  |
| CCCCCCN1CCC(OC(=O)Nc2ccccc2-c2ccccc2)CC1 | 4.8 nM |  |  |
| CCCCCCCN1CCC(OC(=O)Nc2ccccc2-c2ccccc2)CC1 | 5.1 nM |  |  |
| CCCCCCCCN1CCC(OC(=O)Nc2ccccc2-c2ccccc2)CC1 | 7 nM |  |  |
| CCCCCCCCCN1CCC(OC(=O)Nc2ccccc2-c2ccccc2)CC1 | 9.5 nM |  |  |
| CCCCCCCCCCN1CCC(OC(=O)Nc2ccccc2-c2ccccc2)CC1 | 25 nM |  |  |
| CCCCCCCCCCCN1CCC(OC(=O)Nc2ccccc2-c2ccccc2)CC1 | 48 nM |  |  |
| NCCN1CCC(OC(=O)Nc2ccccc2-c2ccccc2)CC1 | 50 nM |  |  |
| NCCCN1CCC(OC(=O)Nc2ccccc2-c2ccccc2)CC1 | 67 nM |  |  |
| NCCCCN1CCC(OC(=O)Nc2ccccc2-c2ccccc2)CC1 | 84 nM |  |  |
| NCCCCCN1CCC(OC(=O)Nc2ccccc2-c2ccccc2)CC1 | 98 nM |  |  |

| SMILES | Ki [1] | EC50 [2] | Ki [3] |
| --- | --- | --- | --- |
| NCCCCCCN1CCC(OC(=O)Nc2ccccc2-c2ccccc2)CC1 | 19 nM |  |  |
| NCCCCCCCN1CCC(OC(=O)Nc2ccccc2-c2ccccc2)CC1 | 0.53 nM |  |  |
| NCCCCCCCCN1CCC(OC(=O)Nc2ccccc2-c2ccccc2)CC1 | 1.8 nM |  |  |
| NCCCCCCCCCN1CCC(OC(=O)Nc2ccccc2-c2ccccc2)CC1 | 0.75 nM |  |  |
| NCCCCCCCCCCN1CCC(OC(=O)Nc2ccccc2-c2ccccc2)CC1 | 1.6 nM |  |  |
| NCCCCCCCCCCCN1CCC(OC(=O)Nc2ccccc2-c2ccccc2)CC1 | 2.5 nM |  |  |
| NCCCCCCCCCCCCN1CCC(OC(=O)Nc2ccccc2-c2ccccc2)CC1 | 2.6 nM |  |  |
| O=C(Nc1ccccc1-c1ccccc1)OC1CCN(CCCNC[C@H](O)c2ccc(O)c3[nH]c(=O)ccc23)CC1 | 28 nM | 1.3 nM | 19 nM |
| O=C(Nc1ccccc1-c1ccccc1)OC1CCN(CCCCCCCNC[C@H](O)c2ccc(O)c3[nH]c(=O)ccc23)CC1 | 0.74 nM | 1.1 nM | 10 nM |
| O=C(Nc1ccccc1-c1ccccc1)OC1CCN(CCCCCCCCNC[C@H](O)c2ccc(O)c3[nH]c(=O)ccc23)CC1 | 0.32 nM | 0.32 nM | 3.4 nM |
| O=CNc1cc([C@@H](O)CNCCCCCCCCCN2CCC(OC(=O)Nc3ccccc3-c3ccccc3)CC2)ccc1O | 0.14 nM | 2.6 nM | 21 nM |
| O=C(Nc1ccccc1-c1ccccc1)OC1CCN(CCCCCCCCCNC[C@H](O)c2ccc(O)c(CO)c2)CC1 | 0.14 nM | 14 nM | 61 nM |
| NC(=O)C(c1ccccc1)(c1ccccc1)[C@@H]1CCN(CCCCCCCCCNCC(O)c2ccc(O)c3[nH]c(=O)ccc23)C1 (stereo not given in full) | 32 nM | 3.3 nM | 60 nM |
| O=C(Nc1ccccc1-c1ccccc1)NC1CCN(CCCCCCCCCNCC(O)c2ccc(O)c3[nH]c(=O)ccc23)CC1 (stereo not given) | 7.5 nM | 8.4 nM | 115 nM |
| O=C(Nc1ccccc1-c1ccccc1)O[C@H]1C[N+]2(CCCCCCCCCNCC(O)c3ccc(O)c4[nH]c(=O)ccc34)CCC1CC2 (stereo not given in full) | 140 nM | 8.9 nM | 123 nM |
| C[N+]1(CCCCCCCCCNC[C@H](O)c2ccc(O)c3[nH]c(=O)ccc23)[C@@H]2C[C@H](OC(=O)C(O)(c3cccs3)c3cccs3)C[C@@H]1[C@H]1O[C@H]12 (stereo not given in full) | 4.6 nM | 0.9 nM | 36 nM |
